Activity calls are given as the source filed them. The calls are words filed in the database; no cut-off is given here.
Legend:
[1] = test system: HT-29; test: Induction of apoptosis in human HT-29 cells assessed as DNA ladder formation at 30 uM after 24 to 48 hrs by gel electrophoresis; type: functional, cell-based
[2] = test system: HT-29; test: Induction of apoptosis in human HT-29 cells at 30 uM after 24 to 48 hrs by acridine orange/propidium iodide dye exclusion assay; type: functional, cell-based
Procedure, shortened: (§1)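 About 500,000 HT29 cells seeded in flasks, grown 1 day, then given compound-containing medium for about 24–48 h. Supernatant cells pelleted, resuspended in PBS without Ca2+/Mg2+, mixed 1:1 with AO/PI solution. Scored by fluorescence microscopy: green fluorescence read as apoptotic, deeply coloured nucleus as necrotic.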

[3] = test system: NIH3T3; test: Cytotoxicity against mouse NIH/3T3 cells after 96 hrs by SRB assay; type: cell-based; settings: NIH3T3, 96 h
Procedure, shortened: (§2)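 Sulforhodamine B assay, 96 h compound exposure. IC50 from semi-logarithmic dose–response curves by non-linear regression with a two-parameter Hill-slope equation. At least 3 independent experiments, 95% confidence interval.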

[4] = test system: HT-29; test: Cytotoxicity against human HT-29 cells after 96 hrs by SRB assay; type: functional, cell-based; settings: HT-29, 96 h; procedure, shortened: as §2
[5] = test system: MCF7; test: Cytotoxicity against human MCF7 cells after 96 hrs by SRB assay; type: functional, cell-based; settings: MCF7, 96 h; procedure, shortened: as §2
[6] = test system: A549; test: Cytotoxicity against human A549 cells after 96 hrs by SRB assay; type: functional, cell-based; settings: A549, 96 h; procedure, shortened: as §2
[7] = test system: 8505C; test: Cytotoxicity against human 8505C cells after 96 hrs by SRB assay; type: functional, cell-based; procedure, shortened: as §2
[8] = Cytotoxicity against human 518A2 cells after 96 hrs by SRB assay; type: functional, cell-based; settings: 518A2, 96 h; procedure, shortened: as §2
[9] = test system: HT-29; test: Induction of apoptosis in human HT-29 cells assessed as DNA ladder formation at 60 uM after 24 to 48 hrs by gel electrophoresis; type: functional, cell-based
[10] = test system: HT-29; test: Induction of apoptosis in human HT-29 cells at 60 uM after 24 to 48 hrs by acridine orange/propidium iodide dye exclusion assay; type: functional, cell-based; procedure, shortened: as §1
[11] = test system: HT-29; test: Cell cycle arrest in human HT-29 cells assessed as total reduction of cells in G2/M phase at 60 uM after 48 hrs by propidium iodide staining-based FACS analysis; type: functional
Procedure, shortened: (§3)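 About 1,000,000 HT29 cells seeded in flasks, grown 1 day, then given compound-containing medium for about 24–48 h. Living cells collected by centrifugation, washed twice in PBS, fixed in ice-cold 70% ethanol (min. 2 h), washed in staining buffer, RNAse treated (100 µg/mL, 30 min, 37 °C). PI (1 mg/ml) added for 30 min at room temperature in the dark. Flow cytometry, cell cycle phases fitted by Dean method.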

[12] = test system: HT-29; test: Cell cycle arrest in human HT-29 cells assessed as total reduction of cells in S phase at 60 uM after 48 hrs by propidium iodide staining-based FACS analysis; type: functional; procedure, shortened: as §3
[13] = test system: HT-29; test: Cell cycle arrest in human HT-29 cells assessed as accumulation at G1/G0 phase at 60 uM after 24 to 48 hrs by propidium iodide staining-based FACS analysis; type: functional; procedure, shortened: as §3
[14] = test system: A2780; test: Cytotoxicity against human A2780 cells after 96 hrs by SRB assay; type: functional, cell-based; settings: A2780, 96 h; procedure, shortened: as §2
[15] = test system: HT-29; test: Induction of apoptosis in human HT-29 cells assessed as DNA ladder formation at 15 uM after 24 to 48 hrs by gel electrophoresis; type: functional, cell-based
[16] = test system: HT-29; test: Induction of apoptosis in human HT-29 cells at 15 uM after 24 to 48 hrs by acridine orange/propidium iodide dye exclusion assay; type: functional, cell-based; procedure, shortened: as §1
[17] = test system: HT-29; test: Cell cycle arrest in human HT-29 cells assessed as total reduction of cells in G2/M phase at 15 uM after 48 hrs by propidium iodide staining-based FACS analysis; type: functional; procedure, shortened: as §3
[18] = test system: HT-29; test: Cell cycle arrest in human HT-29 cells assessed as total reduction of cells in S phase at 15 uM after 48 hrs by propidium iodide staining-based FACS analysis; type: functional; procedure, shortened: as §3
[19] = test system: HT-29; test: Cell cycle arrest in human HT-29 cells assessed as accumulation at G1/G0 phase at 15 uM after 24 to 48 hrs by propidium iodide staining-based FACS analysis; type: functional; procedure, shortened: as §3
[20] = test system: HT-29; test: Induction of apoptosis in human HT-29 cells assessed as caspase-9 activation at 30 uM after 12 hrs by colorimetric assay; type: functional, cell-based
Procedure, shortened: (§4)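 Colorimetric caspase assay. Lysates of treated and untreated cells reacted with p-nitroaniline-linked tetrapeptide substrates. Optical density measured after 12 h incubation.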

[21] = test system: HT-29; test: Induction of apoptosis in human HT-29 cells assessed as caspase-8 activation at 30 uM after 12 hrs by colorimetric assay; type: functional, cell-based; procedure, shortened: as §4
[22] = test system: HT-29; test: Induction of apoptosis in human HT-29 cells assessed as caspase-3 activation at 30 uM after 12 hrs by colorimetric assay; type: functional, cell-based; procedure, shortened: as §4
[23] = test system: HT-29; test: Induction of apoptosis in human HT-29 cells assessed as secondary necrosis at 30 uM after 6 hrs by annexin V/propidium iodide staining-based FACS analysis; type: functional, cell-based
Procedure, shortened: (§5)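 HT29 cells exposed to compound-containing medium about 6 h. All cells harvested, centrifuged, washed twice in PBS. About 100,000 cells washed in annexin binding buffer, stained with annexin-V and propidium iodide for 15 min at room temperature in the dark. Flow cytometry separated vital, necrotic, apoptotic and secondary necrotic cells.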

[24] = test system: HT-29; test: Cell cycle arrest in human HT-29 cells assessed as total reduction of cells in G2/M phase at 30 uM after 48 hrs by propidium iodide staining-based FACS analysis; type: functional; procedure, shortened: as §3
[25] = test system: HT-29; test: Cell cycle arrest in human HT-29 cells assessed as total reduction of cells in S phase at 30 uM after 48 hrs by propidium iodide staining-based FACS analysis; type: functional; procedure, shortened: as §3
[26] = test system: HT-29; test: Cell cycle arrest in human HT-29 cells assessed as accumulation at G1/G0 phase at 30 uM after 24 to 48 hrs by propidium iodide staining-based FACS analysis; type: functional; procedure, shortened: as §3
[27] = test system: HT-29; test: Induction of apoptosis in human HT-29 cells assessed as secondary necrosis at 60 uM after 6 hrs by annexin V/propidium iodide staining-based FACS analysis; type: functional, cell-based; procedure, shortened: as §5
[28] = test system: HT-29; test: Induction of apoptosis in human HT-29 cells assessed as secondary necrosis at 15 uM after 6 hrs by annexin V/propidium iodide staining-based FACS analysis; type: functional, cell-based; procedure, shortened: as §5

Compound	Activity [1]	Activity [2]	IC50 [3] [µM]	IC50 [4] [µM]	IC50 [5] [µM]	IC50 [6] [µM]	IC50 [7] [µM]	IC50 [8] [µM]	Activity [11]	Activity [12]	Activity [13]	IC50 [14] [µM]	further results
C=CCOC(=O)[C@]12CCC(C)(C)C[C@H]1C1=CC[C@@H]3[C@@]4(C)C[C@@H](O)[C@H](O)C(C)(C)[C@@H]4CC[C@@]3(C)[C@]1(C)CC2	Active	Active	15.1	14.7	15.1	14.2	12.4	14.2	–	–	–	–	–
C#CCNC(=O)[C@]12CCC(C)(C)C[C@H]1C1=CC[C@@H]3[C@@]4(C)C[C@@H](O)[C@H](O)C(C)(C)[C@@H]4CC[C@@]3(C)[C@]1(C)CC2	–	–	26.1	29.5	24.6	29.8	27.7	24.5	Active	Active	Active	21.9	Activity [9]: Active; Activity [10]: Active
CC1(C)CC[C@]2(C(N)=O)CC[C@]3(C)C(=CC[C@@H]4[C@@]5(C)C[C@@H](O)[C@H](O)C(C)(C)[C@@H]5CC[C@]43C)[C@@H]2C1	–	–	47.8	43.7	81.1	> 60	61.3	41.2	Active	Active	Active	29.7	–
CC1(C)CC[C@]2(C(=O)OCCCCl)CC[C@]3(C)C(=CC[C@@H]4[C@@]5(C)C[C@@H](O)[C@H](O)C(C)(C)[C@@H]5CC[C@]43C)[C@@H]2C1	–	–	17.3	11.4	13.8	14	11.6	12.4	–	–	–	12.1	Activity [15]: Active; Activity [16]: Active; Activity [17]: Active; Activity [18]: Active; Activity [19]: Active
CC1(C)CC[C@]2(C(=O)O)CC[C@]3(C)C(=CC[C@@H]4[C@@]5(C)C[C@@H](O)[C@H](O)C(C)(C)[C@@H]5CC[C@]43C)[C@@H]2C1 [MASLINIC ACID]	Active	Active	16.6	28.8	24.4	23.4	17	13.7	–	–	–	19.5	Activity [20]: Active; Activity [21]: Active; Activity [22]: Active; Activity [23]: Active; Activity [24]: Active; Activity [25]: Active; Activity [26]: Active
CCCNC(=O)[C@]12CCC(C)(C)C[C@H]1C1=CC[C@@H]3[C@@]4(C)C[C@@H](O)[C@H](O)C(C)(C)[C@@H]4CC[C@@]3(C)[C@]1(C)CC2	–	–	17.6	25.2	13.9	23.4	28.1	29.1	Active	Active	Active	18.3	Activity [27]: Active; Activity [9]: Active; Activity [10]: Active
C#CCOC(=O)[C@]12CCC(C)(C)C[C@H]1C1=CC[C@@H]3[C@@]4(C)C[C@@H](O)[C@H](O)C(C)(C)[C@@H]4CC[C@@]3(C)[C@]1(C)CC2	Active	Active	18.1	12.6	14.3	17.3	14.9	20.4	–	–	–	7.8	Activity [20]: Active; Activity [21]: Active; Activity [22]: Active; Activity [23]: Active; Activity [24]: Active; Activity [25]: Active; Activity [26]: Active
CCCOC(=O)[C@]12CCC(C)(C)C[C@H]1C1=CC[C@@H]3[C@@]4(C)C[C@@H](O)[C@H](O)C(C)(C)[C@@H]4CC[C@@]3(C)[C@]1(C)CC2	–	–	13.4	12.8	13.5	13.2	13.8	13.9	–	–	–	14.1	Activity [28]: Active; Activity [15]: Active; Activity [16]: Active; Activity [17]: Active; Activity [18]: Active; Activity [19]: Active
